Data set [1] concerns BMDM. The experiment in a line: Inhibition of LPS-induced M1 polarization in C57BL/6J mouse BMDM cells assessed as down regulation of CD86 expression measured after 24 hrs by FACS analysis. Type of data set: functional, cell-based. The method in brief: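 BMDMs pretreated with 50 ng/ml LPS for 24 h, then given compound (300 nM, or a range of concentrations) for 24 h. Stained for F4/80 and CD86; % CD86+F4/80+ cells read by flow cytometry. Mean ± SEM, at least three independent experiments.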

Data set [2] has as its system BMDM. The experiment in a line: Antiinflammatory activity in LPS-induced C57BL/6J mouse BMDM cells assessed as suppression of M1 macrophage-stimulated Th17 cell population by measuring decrease in Il17 level at 300 nM measured after 48 hrs by ELISA. The format is functional, cell-based. The method in brief:
(§1)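 Supernatant collected from the 72 h coculture of CFSE-labelled naïve CD4+ T cells (anti-CD3/anti-CD28, 500 ng/ml each, 1:1) with BMDMs pretreated 48 h with 50 ng/ml LPS plus 300 nM compound. IFN-γ or IL-17A quantified by ELISA. Mean ± SEM, at least three independent experiments.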

The target in data set [3] is Signal transducer and activator of transcription 3 (Mus musculus) (UniProt P42227). Kind of data set: Stimulation of STAT3 phosphorylation at Y705 residue in mouse RAW264.7 cells at 300 nM measured after 4 to 24 hrs by Western blot analysis. The format is cell-based. The method in brief: (§2)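 Cell lysates separated by SDS-PAGE, transferred to PVDF and probed for Akt, p-Akt(308), p-Akt(473), Stat3, p-Stat3(Y705), Stat6 and p-Stat6; ECL detection, GAPDH as loading control.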
Sequence of Signal transducer and activator of transcription 3 (Mus musculus) (P42227 whole entry): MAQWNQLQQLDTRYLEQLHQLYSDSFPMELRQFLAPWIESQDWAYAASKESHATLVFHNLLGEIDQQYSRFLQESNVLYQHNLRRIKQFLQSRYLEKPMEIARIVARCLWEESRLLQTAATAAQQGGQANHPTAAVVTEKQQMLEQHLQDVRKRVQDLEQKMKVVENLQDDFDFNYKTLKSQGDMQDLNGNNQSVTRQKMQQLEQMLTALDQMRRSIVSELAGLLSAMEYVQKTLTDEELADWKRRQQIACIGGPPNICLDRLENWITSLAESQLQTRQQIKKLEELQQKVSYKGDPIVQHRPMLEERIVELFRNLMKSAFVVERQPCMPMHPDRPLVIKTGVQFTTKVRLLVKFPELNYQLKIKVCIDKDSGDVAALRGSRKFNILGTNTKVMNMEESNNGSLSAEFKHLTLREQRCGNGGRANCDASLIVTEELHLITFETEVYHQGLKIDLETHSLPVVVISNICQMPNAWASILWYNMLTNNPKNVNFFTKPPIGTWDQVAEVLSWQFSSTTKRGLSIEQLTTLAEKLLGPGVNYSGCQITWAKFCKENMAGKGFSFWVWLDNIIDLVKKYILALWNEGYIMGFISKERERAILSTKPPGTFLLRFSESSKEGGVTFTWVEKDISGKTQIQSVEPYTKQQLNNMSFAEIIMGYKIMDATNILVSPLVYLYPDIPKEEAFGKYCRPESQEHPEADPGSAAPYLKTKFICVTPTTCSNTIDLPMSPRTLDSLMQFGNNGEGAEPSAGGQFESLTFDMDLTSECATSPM

Data set [4] can be described thus: Cmax in Sprague-Dawley rat at 10 mg/kg, iv administered as single dose by LC/MS analysis. Type of data set: ADME, organism-based. The settings on record: in vivo. Further details: dose 10 mg/kg, route intravenous. The essentials:
(§3)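 Single dose in rats; venous blood (100 µL) drawn at 0, 0.5, 1, 2, 4, 8 and 12 h, plasma separated by centrifugation and held at -20 °C. Compound measured by LC/MS; Cmax, Tmax, t1/2 and AUC derived from the concentration–time data.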

Data set [5] deals with Mus musculus. The experiment in a line: Antiinflammatory activity in C57BL/6J mouse model of MOG (35 to 55 residues)/pertussis toxin/complete Freund's adjuvant-induced experimental allergic encephalomyelitis assessed as reduction in demyelination in spinal cord at 200 mg/kg, ig administered daily starting from 7 days post-immunization measured after 14 days post-immunization by H and E staining based microscopic analysis. The format is functional, organism-based. The essentials: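 EAE mice dosed daily in saline from day 7 were perfused with PBS and fixed in 4% PFA on day 14; spinal cords were taken. For LFB, frozen OCT sections sat 3 h in 0.1% Luxol Fast Blue at 56-60°C, were differentiated in 0.05% lithium carbonate for 10-12 s, cleared in 70% ethanol, dehydrated and mounted. For H&E, paraffin sections were stained to assess inflammation.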

Data set [6] in a line: Half life in Sprague-Dawley rat at 10 mg/kg, iv administered as single dose by LC/MS analysis. Type of data set: ADME, organism-based. The settings on record: in vivo. The essentials: as §3
In data set [7] the test system is BMDM. Kind of data set: Antiinflammatory activity in LPS-induced C57BL/6J mouse BMDM cells assessed as suppression of M1 macrophage-stimulated Th1 cell population by measuring decrease in IFNgamma level at 300 nM measured after 48 hrs by ELISA. The format is functional, cell-based. The method in brief:
as §1

Data set [8] in a line: AUC (0 to infinity) in Sprague-Dawley rat at 50 mg/kg, po administered as single dose via gavage by LC/MS analysis. The format is ADME, organism-based. Further details: dose 50 mg/kg, time infinity, route oral. As to conditions: in vivo. The essentials:
as §3

Data set [9] deals with Mus musculus. Kind of data set: Antiinflammatory activity in C57BL/6J mouse model of MOG (35 to 55 residues)/pertussis toxin/complete Freund's adjuvant-induced experimental allergic encephalomyelitis assessed as effect on Treg cell population in spleen by measuring change in CD4 level at 200 mg/kg, ig administered daily starting from 7 days post-immunization measured after 13 to 19 days post-immunization by flow cytometry analysis. The format is functional, organism-based. The essentials: (§4)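 MOG35-55/CFA EAE mice were dosed daily in saline from day 7 and sampled between days 13 and 19. Spleens and dLNs were mechanically dissociated to single cells. CNS cells came from collagenase IV digestion and a 70%/30% Percoll gradient. Cells were surface-stained with fluorochrome antibodies, including CD4, CD11b, CD11c and MHC-II, and analysed by flow cytometry.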

Data set [10] concerns the target RAC-alpha serine/threonine-protein kinase (Mus musculus) (UniProt P31750). The experiment in a line: Stimulation of AKT phosphorylation at 308 residue in mouse RAW264.7 cells at 300 nM measured after 4 to 24 hrs by Western blot analysis. Type of data set: cell-based. The method in brief:
as §2

Data set [11] relates to RAW264.7. Kind of data set: Modulation of M2 polarization in mouse RAW264.7 cells assessed as change in Arg1 mRNA expression at 300 nM measured after 24 hrs by qRT-PCR analysis relative to control. The format is functional. The essentials:
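RAW264.7 cells (DMEM, 10% FBS) given 300 nM compound for 24 h; IL-4 20 ng/ml as positive control. Arg1 mRNA measured by qRT-PCR; fold change = expression in dosed group / expression in untreated control.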

The test system of data set [12] is Mus musculus. Kind of data set: Antiinflammatory activity in C57BL/6J mouse model of MOG (35 to 55 residues)/pertussis toxin/complete Freund's adjuvant-induced experimental allergic encephalomyelitis assessed as effect on Treg cell population in CNS by measuring change in CD4 level at 200 mg/kg, ig administered daily starting from 7 days post-immunization measured after 13 to 19 days post-immunization by flow cytometry analysis. The format is functional, organism-based. The essentials:
as §4

A short description of data set [13]: Oral bioavailability in Sprague-Dawley rat at 50 mg/kg administered as single dose via gavage by LC/MS analysis. Type of data set: ADME, organism-based. As to conditions: in vivo.
Data set [14] has as its system BMDM. The experiment in a line: Modulation of M2 polarization in C57BL/6J mouse BMDM cells assessed as up regulation of Arg1 mRNA expression at 300 nM measured after 24 hrs by qRT-PCR analysis. The format is functional, cell-based. The essentials:
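BMDMs treated 24 h with 300 nM compound at 37 °C, 5% CO2. Trizol RNA extraction, then qRT-PCR for Arg1, Mrc1 and Fizz1 mRNA. Mean ± SEM.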

Data set [15] deals with Mus musculus. The experiment in a line: Antiinflammatory activity in C57BL/6J mouse model of MOG (35 to 55 residues)/pertussis toxin/complete Freund's adjuvant-induced experimental allergic encephalomyelitis assessed as effect on dendritic cell population in CNS by measuring change in CD11c level at 200 mg/kg, ig administered daily starting from 7 days post-immunization measured after 13 to 19 days post-immunization by flow cytometry analysis. Type of data set: functional, organism-based. The essentials: as §4

Data set [16] concerns RAW264.7. Kind of data set: Modulation of M2 polarization in mouse RAW264.7 cells assessed as up regulation of IL13RA1 mRNA expression at 300 nM measured after 24 hrs by qRT-PCR analysis. Type of data set: functional, cell-based.
Data set [17] concerns RAW264.7. Kind of data set: Inhibition of M1 polarization in mouse RAW264.7 cells assessed as down regulation of TNFSF15 mRNA expression at 300 nM measured after 24 hrs by qRT-PCR analysis. The format is functional, cell-based.
Data set [18] relates to Mus musculus. The experiment in a line: Antiinflammatory activity in C57BL/6J mouse model of MOG (35 to 55 residues)/pertussis toxin/complete Freund's adjuvant-induced experimental allergic encephalomyelitis assessed as reduction in development of clinical symptoms at 200 mg/kg, ig administered daily starting from 7 days post-immunization up to 26 days. The format is functional, organism-based. The method in brief:
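MOG35-55/CFA EAE mice received daily saline vehicle, 100 or 200 mg/kg drug, or dexamethasone 10 mg/kg from day 7 post-immunisation. Clinical signs were scored on a 0-5 scale (e.g. 3 = complete bilateral hind limb paralysis, 5 = death). Mean scores used n=5.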

SMILES strings stand for the structures. Calls of active or inactive are those of the source. The calls are words filed in the database; no cut-off is given here.

Sequence of RAC-alpha serine/threonine-protein kinase (Mus musculus) (P31750 whole entry): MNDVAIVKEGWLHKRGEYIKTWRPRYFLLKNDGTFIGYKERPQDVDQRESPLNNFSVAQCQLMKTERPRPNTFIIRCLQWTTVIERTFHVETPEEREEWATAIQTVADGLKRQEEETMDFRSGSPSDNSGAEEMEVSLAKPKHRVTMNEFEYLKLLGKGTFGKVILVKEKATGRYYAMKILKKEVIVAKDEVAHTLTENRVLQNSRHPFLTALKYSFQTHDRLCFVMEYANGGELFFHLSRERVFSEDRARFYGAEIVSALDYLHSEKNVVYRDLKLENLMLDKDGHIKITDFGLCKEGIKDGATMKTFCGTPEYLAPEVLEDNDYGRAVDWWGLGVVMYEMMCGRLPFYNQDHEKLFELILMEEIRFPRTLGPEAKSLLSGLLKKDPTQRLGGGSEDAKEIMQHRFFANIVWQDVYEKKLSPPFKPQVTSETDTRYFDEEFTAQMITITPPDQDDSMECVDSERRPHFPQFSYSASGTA

As for `Cl.Cn1ncc(Cl)c1-c1ccc(C(=O)N[C@@H]2CNCC[C@H]2c2cccc(F)c2)cc1`, in the data set with BMDM [1], the inhibition entry is “Dose-dependent effect”. Further, the outcome (in the data set on BMDM [2]; in data set [3]; in the data set on Mus musculus [5]; in the data set with BMDM [7]; in data set [10]; with BMDM [14]) was Active. In addition, the outcome in the data set on RAW264.7 [16] and with Mus musculus [18] was Active. Also, the Cmax in data set [4] was found to be 1000 ng/mL. The compound further gave a half-life in data set [6] of 6.3 h. This compound also registered an AUC(0-inf) in data set [8] of 4740 ng·h/mL. The outcome in the data set on Mus musculus [9], in the data set on Mus musculus [12] and with Mus musculus [15] was inactive. In the data set with RAW264.7 [11], the “fold change (FC)” value is given as 13.97. In addition, the bioavailability in data set [13] turned out to be 50.6%. Besides, the inhibition entry with RAW264.7 [17] was “Active”.
